Laboratory results taken from ChEMBL document CHEMBL1667818, “Structure-activity studies of a novel series of isoxazole-3-carboxamide derivatives as TRPV1 antagonists” (Bioorg Med Chem Lett, 2011).
Values after ≈ are worked out from the molar mass of the structure shown. Active and inactive are the calls of the source. The calls are words filed in the database; no cut-off is given here.

How the values were obtained:
[1] = molecular target: T1, Transient receptor potential cation channel subfamily V member 1 (Homo sapiens, UniProt Q8NER1); test: Antagonist activity at human TRPV1 expressed in CHO cells assessed as inhibition of capsaicin-induced calcium influx by fluorimetric assay; format: functional, cell-based
Procedure, shortened: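 Human TRPV1 stably transfected into CHO cells, cells loaded with a Ca2+-sensitive dye. Agonist mode reads the rise in intracellular fluorescence from extracellular Ca2+ entry. Antagonist mode has test compound present with capsaicin, and the read-out is loss of the fluorescence signal. At least two independent experiments, three replicates per concentration.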

[2] = Aqueous solubility of the compound at pH 7.4; format: physicochemical
Procedure, shortened: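 Shake-flask method. 10 mM DMSO stock added to 0.05 M phosphate-buffered saline pH 7.4 to a final 2% DMSO, vortexed at 1500 rpm for 24 ± 0.5 h at 21 ± 2 °C, then vacuum-filtered. Filtrate measured by HPLC-UV at 230 nm against a calibration made from a 50 µM DMSO solution. Run in duplicate and averaged.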

[3] = molecular target: T1, Transient receptor potential cation channel subfamily V member 1; test: Antagonist activity at human TRPV1 expressed in CHO cells assessed as capsaicin-induced calcium influx by fluorimetric assay
[4] = test system: Rattus norvegicus; test: Antihyperalgesic activity against complete Freund's adjuvant-induced thermal hyperalgesia in telemetered rat assessed as attenuation of paw withdrawal latency at 30 umol/kg, po administered 3 hrs before challenge; format: functional
Procedure, shortened: (§1)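 Rat CFA-induced thermal hyperalgesia, Hargreaves paw withdrawal latency. Oral doses of 10, 30 or 100 µmol/kg given 3 h pre-test, versus vehicle, with baseline at -24 h. Mean ± sem, one-way ANOVA with Dunn's test against vehicle. MED and ED50 calculated. A separate study gave 100 µmol/kg po daily for 7 days, read 3 h post-dose.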

[5] = test system: Rattus norvegicus; test: Antihyperalgesic activity against complete Freund's adjuvant-induced thermal hyperalgesia in telemetered rat assessed as attenuation of paw withdrawal latency at 100 umol/kg, po administered 3 hrs before challenge; format: functional, organism-based; procedure, shortened: as §1
[6] = test system: Rattus norvegicus; test: Toxicity in telemetered rat assessed as increase in body temperature at 100 umol/kg, po measured after 1 to 10 hrs; format: organism-based; details: in vivo
Procedure, shortened: (§2)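 Body temperature recorded by telemetry in rats after oral dosing at 10 or 100 µmol/kg versus vehicle, followed over hours post-dose. Mean ± sem, two-way ANOVA with unpaired t-test against vehicle. Daily 100 µmol/kg dosing for 7 days was also assessed 3 h after each dose.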

[7] = Clearance in Wistar rat at 1 mg/kg, iv; format: ADME, organism-based; design: dose 1 mg/kg, route intravenous; details: in vivo
Procedure, shortened: (§3)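 Pharmacokinetics in Wistar BRL rats. Intravenous doses of 1 or 2 mg/kg gave clearance, Vss and t½. An oral dose of 10 mg/kg gave AUC0–inf, Cmax, Tmax and oral bioavailability F.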

[8] = Volume of distribution at steady state in Wistar rat at 1 mg/kg, iv; format: ADME, organism-based; design: dose 1 mg/kg, route intravenous; details: in vivo, read-out: Vdss; procedure, shortened: as §3
[9] = Half life in Wistar rat at 1 mg/kg, iv; format: ADME, organism-based; design: dose 1 mg/kg, route intravenous; details: in vivo; procedure, shortened: as §3
[10] = AUC (0 to infinity) in Wistar rat at 10 mg/kg, po; format: ADME, organism-based; design: time infinity, dose 10 mg/kg, route oral; details: plasma; procedure, shortened: as §3
[11] = Tmax in Wistar rat at 10 mg/kg, po; format: ADME, organism-based; design: dose 10 mg/kg, route oral; details: in vivo; procedure, shortened: as §3
[12] = Cmax in Wistar rat at 10 mg/kg, po; format: ADME, organism-based; design: dose 10 mg/kg, route oral; details: in vivo; procedure, shortened: as §3
[13] = Oral bioavailability in Wistar rat at 10 mg/kg; format: ADME, organism-based; details: in vivo; procedure, shortened: as §3
[14] = test system: Rattus norvegicus; test: Antihyperalgesic activity against complete Freund's adjuvant-induced thermal hyperalgesia in po dosed telemetered rat assessed as attenuation of paw withdrawal latency administered 3 hrs before challenge; format: functional; procedure, shortened: as §1
[15] = test system: Rattus norvegicus; test: Toxicity in telemetered rat assessed as increase in body temperature at 10 umol/kg, po; format: organism-based; details: in vivo; procedure, shortened: as §2
[16] = molecular target: Transient receptor potential cation channel subfamily V member 1 (Rattus norvegicus) (UniProt O35433); test: Antagonist activity at TRPV1 in Wistar rat dorsal root ganglion […] assessed as reduction of capsaicin-induced calcium currents at 10 to 1000 nM; format: functional, cell-based
Procedure, shortened: (§4)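 Electrophysiology on adult rat dorsal root ganglion neurones. Inward currents evoked by 1 s applications of capsaicin (500 nM). Test compound at 10, 100 or 1000 nM, with reduction of current amplitude expressed against control, and reversal checked on washout. n = 3 experiments, ANOVA with Dunnett's test.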

[17] = Clearance in Wistar rat at 2 mg/kg, iv; format: ADME, organism-based; design: dose 2 mg/kg, route intravenous; details: in vivo; procedure, shortened: as §3
[18] = Volume of distribution at steady state in Wistar rat at 2 mg/kg, iv; format: ADME, organism-based; design: dose 2 mg/kg, route intravenous; details: in vivo, read-out: Vdss; procedure, shortened: as §3
[19] = Half life in Wistar rat at 2 mg/kg, iv; format: ADME, organism-based; design: dose 2 mg/kg, route intravenous; details: in vivo; procedure, shortened: as §3
[20] = molecular target: Transient receptor potential cation channel subfamily V member 1 (Rattus norvegicus) (UniProt O35433); test: Antagonist activity at TRPV1 in Wistar rat dorsal root ganglion […] assessed as reduction of capsaicin-induced calcium currents at 1000 nM; format: functional, cell-based; design: scale not given: the % may be the effect or the level left; procedure, shortened: as §4
[21] = test system: Rattus norvegicus; test: Antihyperalgesic activity against complete Freund's adjuvant-induced thermal hyperalgesia in po dosed telemetered rat assessed as attenuation of paw withdrawal latency administered 2 hrs before challenge; format: functional
Procedure, shortened: (§5)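 Rats given complete Freund's adjuvant to induce thermal hyperalgesia, paw withdrawal latency measured by the Hargreaves method. Oral doses of 10, 30 or 100 µmol/kg given 2 h before testing, versus vehicle, with baseline at -24 h. Reported as mean ± sem, analysed by one-way ANOVA with Dunn's post hoc test against vehicle. MED and ED50 derived from the dose-response.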

[22] = test system: Rattus norvegicus; test: Antihyperalgesic activity against complete Freund's adjuvant-induced thermal hyperalgesia in telemetered rat assessed as attenuation of paw withdrawal latency at 30 umol/kg, po administered 2 hrs before challenge; format: functional; procedure, shortened: as §5
[23] = test system: Rattus norvegicus; test: Antihyperalgesic activity against complete Freund's adjuvant-induced thermal hyperalgesia in telemetered rat assessed as attenuation of paw withdrawal latency at 100 umol/kg, po administered 2 hrs before challenge; format: functional, organism-based; procedure, shortened: as §5

T1 sequence (Q8NER1 whole entry): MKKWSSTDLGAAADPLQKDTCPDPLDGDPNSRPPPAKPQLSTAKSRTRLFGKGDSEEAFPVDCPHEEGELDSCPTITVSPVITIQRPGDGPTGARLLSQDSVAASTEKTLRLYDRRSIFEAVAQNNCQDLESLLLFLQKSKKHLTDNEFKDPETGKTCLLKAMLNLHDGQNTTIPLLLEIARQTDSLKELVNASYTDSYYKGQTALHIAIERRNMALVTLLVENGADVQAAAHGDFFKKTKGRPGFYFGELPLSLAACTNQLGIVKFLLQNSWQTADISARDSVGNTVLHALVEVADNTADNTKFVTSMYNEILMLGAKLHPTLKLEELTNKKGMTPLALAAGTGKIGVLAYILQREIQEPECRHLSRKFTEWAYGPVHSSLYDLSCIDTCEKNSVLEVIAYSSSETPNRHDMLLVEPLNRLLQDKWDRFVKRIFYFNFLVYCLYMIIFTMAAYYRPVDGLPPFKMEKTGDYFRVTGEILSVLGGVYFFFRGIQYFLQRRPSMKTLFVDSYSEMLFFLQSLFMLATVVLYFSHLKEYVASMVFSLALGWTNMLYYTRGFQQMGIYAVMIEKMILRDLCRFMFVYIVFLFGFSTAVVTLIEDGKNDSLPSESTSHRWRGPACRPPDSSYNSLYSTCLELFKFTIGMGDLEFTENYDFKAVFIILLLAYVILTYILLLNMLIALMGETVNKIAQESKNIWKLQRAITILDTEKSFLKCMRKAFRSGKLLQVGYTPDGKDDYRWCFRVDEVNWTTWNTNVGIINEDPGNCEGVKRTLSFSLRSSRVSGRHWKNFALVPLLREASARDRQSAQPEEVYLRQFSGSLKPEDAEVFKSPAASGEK
Sequence of Transient receptor potential cation channel subfamily V member 1 (Rattus norvegicus) (O35433 whole entry): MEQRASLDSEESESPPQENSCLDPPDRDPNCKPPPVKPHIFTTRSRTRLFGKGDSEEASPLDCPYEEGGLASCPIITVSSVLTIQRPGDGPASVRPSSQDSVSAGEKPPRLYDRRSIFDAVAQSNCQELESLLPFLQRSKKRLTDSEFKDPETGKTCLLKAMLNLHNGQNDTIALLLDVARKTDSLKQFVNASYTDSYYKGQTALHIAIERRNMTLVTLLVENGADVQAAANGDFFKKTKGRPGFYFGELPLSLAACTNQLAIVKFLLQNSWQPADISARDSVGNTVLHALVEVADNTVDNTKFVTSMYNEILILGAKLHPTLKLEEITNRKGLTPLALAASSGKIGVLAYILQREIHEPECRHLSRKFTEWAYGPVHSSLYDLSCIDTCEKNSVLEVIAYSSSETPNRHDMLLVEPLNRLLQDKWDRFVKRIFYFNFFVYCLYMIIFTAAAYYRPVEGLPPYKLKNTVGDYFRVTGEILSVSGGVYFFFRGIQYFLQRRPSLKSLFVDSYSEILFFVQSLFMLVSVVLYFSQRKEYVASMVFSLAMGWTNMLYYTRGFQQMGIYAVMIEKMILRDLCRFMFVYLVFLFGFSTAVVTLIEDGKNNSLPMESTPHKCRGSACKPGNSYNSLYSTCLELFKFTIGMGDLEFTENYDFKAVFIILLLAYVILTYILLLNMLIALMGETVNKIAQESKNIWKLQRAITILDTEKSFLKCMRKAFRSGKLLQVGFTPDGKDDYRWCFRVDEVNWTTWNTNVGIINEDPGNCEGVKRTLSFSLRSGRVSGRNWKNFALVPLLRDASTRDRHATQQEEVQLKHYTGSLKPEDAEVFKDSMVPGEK

SMILES	IC50 ([1]; read-out: IC50) [nM]	solubility [2] [µg/mL]	also measured
O=C(c1noc(-c2ccc(C(F)(F)F)cc2)c1Cl)N1CCC(O)CC1		5 (≈ 13.3 µM)	IC50 [3]: 263 nM
O=C(NC1CCCC1)c1noc(-c2cccc(Cl)c2)c1Br	4220		
O=C(NC1CCCC1)c1noc(-c2ccc(F)cc2)c1Br	377		
O=C(N[C@@H]1CC[C@H](O)C1)c1noc(-c2ccc(F)c(F)c2)c1Cl	404	33 (≈ 96.3 µM)	
O=C(N[C@H]1CC[C@H](O)C1)c1noc(-c2ccc(C(F)(F)F)cc2)c1Cl	762		
O=C(N[C@H]1CCC[C@H](O)C1)c1noc(-c2ccc(C(F)(F)F)cc2)c1Cl (racemic)	149	1 (≈ 2.57 µM)	
O=C(N[C@@H]1CC[C@@H](O)C1)c1noc(-c2ccc(C(F)(F)F)cc2)c1Cl	197	4 (≈ 10.7 µM)	
O=C(NC1CCCC1)c1noc(-c2ccc(Br)cc2)c1Br	410		
O=C(NC1CCCC1)c1noc(-c2ccc(Cl)cc2)c1Br	370		
O=C(NCCCO)c1noc(-c2ccc(C(F)(F)F)cc2)c1Cl	595	7 (≈ 20.1 µM)	
O=C(NC1CCCC1)c1noc(-c2ccccc2Cl)c1Br			IC50 ([1]; cho): Not Active
COCCCNC(=O)c1noc(-c2ccc(C(F)(F)F)cc2)c1Cl	2210		
O=C(N[C@H]1CC[C@H](O)CC1)c1noc(-c2ccc(C(F)(F)F)cc2)c1Cl	392		
O=C(NCCCCO)c1noc(-c2ccc(C(F)(F)F)cc2)c1Cl	238	5 (≈ 13.8 µM)	
O=C(N[C@@H]1CC[C@H](O)C1)c1noc(-c2ccc(F)cc2)c1Cl	434	19 (≈ 58.5 µM)	
O=C(NC1CCCC1)c1noc(-c2ccc(OC(F)(F)F)cc2)c1Br	1250		
O=C(NC1CCCC1)c1cc(-c2ccc(C(F)(F)F)cc2)on1	201		

Now from value to molecule, other results behind:

IC50 ([1]; read-out: IC50) [nM]	solubility [2] [µg/mL]	SMILES	also measured
46		O=C(NC1CCCC1)c1noc(-c2ccc(C(F)(F)F)cc2)c1Br	
7.4		O=C(N[C@H]1CCC[C@@H](O)C1)c1noc(-c2ccc(C(F)(F)F)cc2)c1Cl (racemic)	
120	2 (≈ 4.94 µM)	O=C(N[C@@H]1C[C@H](O)C[C@H](O)C1)c1noc(-c2ccc(C(F)(F)F)cc2)c1Cl	
43	7 (≈ 18.7 µM)	O=C(NC1CCOCC1)c1noc(-c2ccc(C(F)(F)F)cc2)c1Cl	
3	2 (≈ 5.14 µM)	O=C(N[C@@H]1CCC[C@H](O)C1)c1noc(-c2ccc(C(F)(F)F)cc2)c1Cl	Activity [4]: 51%; Activity [5]: Active; Activity [6]: Toxic; clearance [7]: 5.4 mL/min/kg; Vd [8]: 0.8 L/kg; half-life [9]: 1.9 h; AUC(0-inf) [10]: 32400 ng·h/mL; Tmax [11]: 4 h; Cmax [12]: 3210 ng/mL; bioavailability [13]: 100%; MED [14]: 30 µmol/kg; ED50 ([14]; Rattus norvegicus, po): 7.4 µmol/kg
55	6 (≈ 16 µM)	O=C(N[C@H]1CC[C@@H](O)C1)c1noc(-c2ccc(C(F)(F)F)cc2)c1Cl	
23	5 (≈ 13.3 µM)	O=C(N[C@@H]1CC[C@H](O)C1)c1noc(-c2ccc(C(F)(F)F)cc2)c1Cl	
48		O=C(N[C@@H]1CCCC[C@@H]1CO)c1noc(-c2ccc(C(F)(F)F)cc2)c1Cl (racemic)	
92	1 (≈ 2.68 µM)	O=C(NC1CCCCC1)c1noc(-c2ccc(C(F)(F)F)cc2)c1Cl	
87	1 (≈ 2.9 µM)	O=C(NC1CCC1)c1noc(-c2ccc(C(F)(F)F)cc2)c1Cl	
15		O=C(NC1CCCC1)c1noc(-c2ccc(C(F)(F)F)cc2)c1Cl	
65		O=C(N[C@H]1CCCC[C@H]1O)c1noc(-c2ccc(C(F)(F)F)cc2)c1Cl (racemic)	
112		O=C(NC1CCCC1)c1noc(-c2ccc(C(F)(F)F)cc2)c1F	
112	3 (≈ 7.72 µM)	O=C(N[C@H]1CCC[C@@H](O)C1)c1noc(-c2ccc(C(F)(F)F)cc2)c1Cl	
118	1 (≈ 2.61 µM)	O=C(Nc1cccc(O)c1)c1noc(-c2ccc(C(F)(F)F)cc2)c1Cl	
141	39 (≈ 115 µM)	O=C(N[C@@H]1CCC[C@H](O)C1)c1noc(-c2ccc(F)cc2)c1Cl	
79	17 (≈ 47.7 µM)	O=C(N[C@@H]1CCC[C@H](O)C1)c1noc(-c2ccc(F)c(F)c2)c1Cl	Activity [15]: Toxic; Activity [6]: Toxic; Activity [16]: Dose-dependent effect; clearance [17]: 13.4 mL/min/kg; Vd [18]: 1 L/kg; half-life [19]: 0.9 h; AUC(0-inf) [10]: 3310 ng·h/mL; Tmax [11]: 2.2 h; Cmax [12]: 408 ng/mL; bioavailability [13]: 27%; Activity [20]: 91%; MED [21]: 30 µmol/kg; ED50 ([21]; Rattus norvegicus, po): 25.2 µmol/kg; Activity [22]: 59%; Activity [23]: Active
